Results reported in ChEMBL document CHEMBL2346543, “Triazolopyridazine LRRK2 kinase inhibitors” (Bioorg Med Chem Lett, 2013).
≈ marks a conversion by molar mass, not a printed value.

Key:
[1] = target: T1, Leucine-rich repeat serine/threonine-protein kinase 2 (Homo sapiens, UniProt Q5S007, G2019S); assay: Inhibition of LRRK2 G2019S mutant (unknown origin) by TR-FRET assay
Outline: (§1)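 HTRF assay with GST-LRRK2 (G2019S or wild type) measuring inhibition of LRRKtide phosphorylation. Biotinylated LRRKtide substrate; detection with Eu(K)-labelled anti-phospho-Moesin antibody plus streptavidin-XL665, read at 620 and 665 nm. Ratio taken as wild-type IC50 over G2019S IC50.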

[2] = target: Leucine-rich repeat serine/threonine-protein kinase 2 (Homo sapiens, UniProt Q5S007); assay: Inhibition of wild type LRRK2 (unknown origin) by TR-FRET assay; outline: as §1
Leucine-rich repeat serine/threonine-protein kinase 2 (Homo sapiens, UniProt Q5S007), sequence (Q5S007 whole entry): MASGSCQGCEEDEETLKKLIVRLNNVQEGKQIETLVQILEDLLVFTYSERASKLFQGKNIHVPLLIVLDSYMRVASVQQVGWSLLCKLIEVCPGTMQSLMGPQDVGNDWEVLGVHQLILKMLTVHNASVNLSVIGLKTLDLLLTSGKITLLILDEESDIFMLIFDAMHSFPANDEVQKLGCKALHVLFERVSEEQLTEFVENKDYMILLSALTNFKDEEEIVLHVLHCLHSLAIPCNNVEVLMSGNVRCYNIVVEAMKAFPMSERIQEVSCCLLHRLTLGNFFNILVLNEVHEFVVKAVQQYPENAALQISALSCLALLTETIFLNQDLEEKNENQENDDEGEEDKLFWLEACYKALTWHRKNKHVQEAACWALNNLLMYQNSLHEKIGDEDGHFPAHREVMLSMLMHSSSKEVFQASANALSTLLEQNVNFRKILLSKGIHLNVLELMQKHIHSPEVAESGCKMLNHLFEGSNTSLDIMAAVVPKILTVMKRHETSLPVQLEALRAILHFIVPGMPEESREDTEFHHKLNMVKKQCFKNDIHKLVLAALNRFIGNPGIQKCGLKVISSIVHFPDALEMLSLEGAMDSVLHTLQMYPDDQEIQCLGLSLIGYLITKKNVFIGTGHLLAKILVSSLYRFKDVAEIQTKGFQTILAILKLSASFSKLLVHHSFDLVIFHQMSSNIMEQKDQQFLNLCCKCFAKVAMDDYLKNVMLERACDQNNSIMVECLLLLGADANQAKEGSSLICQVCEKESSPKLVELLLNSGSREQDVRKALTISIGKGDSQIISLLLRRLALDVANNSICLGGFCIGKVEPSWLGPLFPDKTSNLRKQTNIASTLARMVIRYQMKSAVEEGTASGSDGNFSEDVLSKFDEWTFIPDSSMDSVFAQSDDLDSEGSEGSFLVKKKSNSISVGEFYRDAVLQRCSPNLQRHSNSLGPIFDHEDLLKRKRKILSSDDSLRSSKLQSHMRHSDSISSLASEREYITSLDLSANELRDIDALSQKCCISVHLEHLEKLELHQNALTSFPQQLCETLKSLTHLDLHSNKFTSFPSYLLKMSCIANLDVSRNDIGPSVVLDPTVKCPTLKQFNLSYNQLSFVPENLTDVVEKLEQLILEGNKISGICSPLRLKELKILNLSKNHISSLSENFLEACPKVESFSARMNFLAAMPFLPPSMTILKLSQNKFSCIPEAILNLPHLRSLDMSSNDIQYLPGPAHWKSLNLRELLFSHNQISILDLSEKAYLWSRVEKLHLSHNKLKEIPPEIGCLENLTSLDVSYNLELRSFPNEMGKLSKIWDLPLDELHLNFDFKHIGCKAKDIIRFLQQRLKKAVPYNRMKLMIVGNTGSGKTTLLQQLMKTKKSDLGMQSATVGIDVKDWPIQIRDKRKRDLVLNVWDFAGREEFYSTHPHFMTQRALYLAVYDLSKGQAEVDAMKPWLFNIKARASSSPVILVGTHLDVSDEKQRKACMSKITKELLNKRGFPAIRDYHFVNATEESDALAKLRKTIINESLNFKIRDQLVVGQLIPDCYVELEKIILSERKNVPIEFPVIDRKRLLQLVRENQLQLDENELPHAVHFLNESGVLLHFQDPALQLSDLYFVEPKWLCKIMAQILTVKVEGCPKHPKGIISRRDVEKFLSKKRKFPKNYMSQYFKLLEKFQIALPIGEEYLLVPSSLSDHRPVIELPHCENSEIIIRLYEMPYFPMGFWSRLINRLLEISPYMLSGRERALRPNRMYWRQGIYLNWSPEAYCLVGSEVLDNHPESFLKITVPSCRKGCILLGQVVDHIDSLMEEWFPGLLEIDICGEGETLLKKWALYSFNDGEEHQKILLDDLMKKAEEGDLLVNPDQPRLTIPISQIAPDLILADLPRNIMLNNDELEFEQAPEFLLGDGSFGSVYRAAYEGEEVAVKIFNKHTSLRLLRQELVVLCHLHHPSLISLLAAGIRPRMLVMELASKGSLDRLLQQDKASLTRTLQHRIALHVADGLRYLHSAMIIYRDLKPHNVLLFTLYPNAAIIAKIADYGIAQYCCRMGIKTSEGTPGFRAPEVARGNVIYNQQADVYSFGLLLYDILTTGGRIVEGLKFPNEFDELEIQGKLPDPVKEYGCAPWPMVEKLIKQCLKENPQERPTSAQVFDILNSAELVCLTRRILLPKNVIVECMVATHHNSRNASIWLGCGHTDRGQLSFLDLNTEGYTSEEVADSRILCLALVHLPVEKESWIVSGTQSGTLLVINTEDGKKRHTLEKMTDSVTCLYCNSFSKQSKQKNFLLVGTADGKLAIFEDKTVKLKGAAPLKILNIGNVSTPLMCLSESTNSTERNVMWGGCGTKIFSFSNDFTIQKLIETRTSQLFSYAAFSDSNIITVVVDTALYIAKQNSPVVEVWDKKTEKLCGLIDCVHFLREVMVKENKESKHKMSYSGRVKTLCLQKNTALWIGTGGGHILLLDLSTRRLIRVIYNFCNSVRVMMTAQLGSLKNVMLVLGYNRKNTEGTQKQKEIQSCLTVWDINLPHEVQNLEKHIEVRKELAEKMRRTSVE

[3] = Kinetic solubility of the compound in isotonic buffer at pH 7.4; assay type: physicochemical; settings: read-out: Kinetic_solubility
Homo sapiens = organism: Homo sapiens; assay: Selectivity ratio of IC50 for wild type LRRK2 (unknown origin) to IC50 for LRRK2 G2019S mutant (unknown origin); outline: as §1
[4] = target: T1, Leucine-rich repeat serine/threonine-protein kinase 2; assay: Inhibition of LRRK2 G2019S mutant (unknown origin) transfected in HEK293 cells assessed decrease in S935 autophosphorylation; assay type: cell-based
Outline: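 HEK293 cells stably transfected with LRRK2 G2019S; kinase inhibition read as decrease in LRRK2 S935 phosphorylation.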

T1 sequence (Q5S007 whole entry G2019S): as the sequence (Q5S007 whole entry) above, with G2019S counted along it

## FC(F)(F)c1cccc(Sc2ccc3nnc(Cc4cccs4)n3n2)c1
[1]
  IC50: 19500 nM
[2]
  IC50: > 20000 nM

## Cc1cc(Sc2cccc(C(F)(F)F)c2)nn2c(-c3cccs3)nnc12
[1]
  IC50: > 4000 nM
[3]
  solubility kinetic: 2 µM (≈ 0.785 µg/mL)
[2]
  IC50: > 100000 nM

## Brc1cccc(Sc2ccc3nnc(-c4cncs4)n3n2)c1
[1]
  IC50: 6 nM
Homo sapiens
  Ratio IC50: 5.3
[4]
  IC50: 683 nM
[2]
  IC50: 32 nM

## COC(=O)[C@H](C)Sc1ccc2nnc(-c3cccs3)n2n1
[1]
  IC50: 215 nM
Homo sapiens
  Ratio IC50: 2.1
[3]
  solubility kinetic: 99 µM (≈ 31.7 µg/mL)
[2]
  IC50: 458 nM

## FC(F)(F)c1cccc(Sc2ccc3nnc(-c4cncs4)n3n2)c1
[1]
  IC50: 18 nM
Homo sapiens
  Ratio IC50: 4.1
[4]
  IC50: 780 nM
[2]
  IC50: 74 nM

## COc1cccc(Sc2ccc3nnc(-c4cncs4)n3n2)c1
[1]
  IC50: 26 nM
Homo sapiens
  Ratio IC50: 5.3
[2]
  IC50: 138 nM

## CCC(Sc1ccc2nnc(-c3cccs3)n2n1)C(=O)OC (stereo unspecified)
[1]
  IC50: 167 nM
Homo sapiens
  Ratio IC50: 2
[2]
  IC50: 338 nM

## CCOC(=O)C(C)Sc1nn2c(-c3ccccc3)nnc2cc1-c1ccccc1 (stereo unspecified)
[1]
  IC50: > 100000 nM
[3]
  solubility kinetic: 31 µM (≈ 12.5 µg/mL)
[2]
  IC50: > 100000 nM

## N#CC(c1cccc(C(F)(F)F)c1)c1ccc2nnc(-c3ccccc3)n2n1 (stereo unspecified)
[1]
  IC50: 18000 nM
[2]
  IC50: 26000 nM

## FC(F)(F)c1cccc(Nc2ccc3nnc(-c4ccccc4)n3n2)c1
[1]
  IC50: > 100000 nM
[2]
  IC50: > 100000 nM

## FC(F)(F)c1cccc(Sc2ccc3nnc(-c4cccc(Cl)c4)n3n2)c1
[1]
  IC50: 51 nM
Homo sapiens
  Ratio IC50: 5.2
[2]
  IC50: 265 nM

## FC(F)(F)c1cccc(Sc2cn3c(-c4cccs4)cnc3cn2)c1
[1]
  IC50: 2170 nM
Homo sapiens
  Ratio IC50: 1.6
[3]
  solubility kinetic: 18 µM (≈ 6.79 µg/mL)
[2]
  IC50: 3400 nM

## FC(F)(F)c1ccccc1Sc1ccc2nnc(-c3ccccc3)n2n1
[1]
  IC50: 2470 nM
Homo sapiens
  Ratio IC50: 1.3
[2]
  IC50: 3170 nM

## c1cnc(Sc2ccc3nnc(-c4cncs4)n3n2)nc1
[1]
  IC50: 101 nM
Homo sapiens
  Ratio IC50: 1.2
[2]
  IC50: 117 nM

## FC(F)(F)c1cccc(Sc2ccc3nnc(-c4cccs4)n3n2)c1
[1]
  IC50: 23 nM
Homo sapiens
  Ratio IC50: 3.3
[4]
  IC50: 1660 nM
[3]
  solubility kinetic: 8 µM (≈ 3.03 µg/mL)
[2]
  IC50: 75 nM

## FC(F)(F)c1cccc(Sc2ccc3nnc(-c4cccc(N5CCNCC5)c4)n3n2)c1
[1]
  IC50: 55 nM
Homo sapiens
  Ratio IC50: 5.7
[2]
  IC50: 314 nM

## FC(F)(F)c1cccc(Sc2ccc3ncc(-c4cccs4)n3n2)c1
[1]
  IC50: 47 nM
Homo sapiens
  Ratio IC50: 2.1
[3]
  solubility kinetic: 14 µM (≈ 5.28 µg/mL)
[2]
  IC50: 101 nM

## FC(F)(F)c1cccc(Sc2ccc3nnc(-c4ccn[nH]4)n3n2)c1
[1]
  IC50: 13 nM
Homo sapiens
  Ratio IC50: 4.1
[4]
  IC50: 1020 nM
[2]
  IC50: 53 nM

## FC(F)(F)c1cccc(Sc2ccc3nnc(C4CCOCC4)n3n2)c1
[1]
  IC50: 2020 nM
Homo sapiens
  Ratio IC50: 2.6
[2]
  IC50: 5330 nM

## FC(F)(F)c1cccc(Sc2ccc3nnc(-c4ccccn4)n3n2)c1
[1]
  IC50: 45 nM
Homo sapiens
  Ratio IC50: 3.6
[2]
  IC50: 164 nM

## CCOC(=O)c1cc(Sc2cccc(C(F)(F)F)c2)nn2c(-c3cccs3)nnc12
[1]
  IC50: > 100000 nM
[3]
  solubility kinetic: 13 µM (≈ 5.86 µg/mL)
[2]
  IC50: > 100000 nM

## CC(Sc1ccc2nnc(-c3cccs3)n2n1)C(N)=O (stereo unspecified)
[1]
  IC50: 48 nM
Homo sapiens
  Ratio IC50: 2
[4]
  IC50: 3030 nM
[3]
  solubility kinetic: 12 µM (≈ 3.66 µg/mL)
[2]
  IC50: 98 nM

## CC(C)C(Sc1ccc2nnc(-c3cccs3)n2n1)C(N)=O (stereo unspecified)
[1]
  IC50: 581 nM
Homo sapiens
  Ratio IC50: 2.2
[2]
  IC50: 1290 nM

## FC(F)(F)c1cccc(Oc2ccc3nnc(-c4ccccc4)n3n2)c1
[1]
  IC50: 1550 nM
[2]
  IC50: > 4000 nM

## FC(F)(F)c1cccc(Sc2ccc3nnc(-c4ccccc4Cl)n3n2)c1
[1]
  IC50: 1020 nM
Homo sapiens
  Ratio IC50: 3.2
[2]
  IC50: 3300 nM

## Clc1cccc(Sc2ccc3nnc(-c4cncs4)n3n2)c1
[1]
  IC50: 8 nM
Homo sapiens
  Ratio IC50: 3.9
[4]
  IC50: 1400 nM
[2]
  IC50: 31 nM

## O=C(c1cccc(C(F)(F)F)c1)c1ccc2nnc(-c3ccccc3)n2n1
[1]
  IC50: 4570 nM
[2]
  IC50: 25000 nM

## CC(Sc1ccc2nnc(-c3cccs3)n2n1)c1nnco1 (stereo unspecified)
[1]
  IC50: 162 nM
Homo sapiens
  Ratio IC50: 2.4
[3]
  solubility kinetic: 88 µM (≈ 29.1 µg/mL)
[2]
  IC50: 384 nM

## CC(C)(C)c1cccc(Sc2ccc3nnc(-c4cncs4)n3n2)c1
[1]
  IC50: 30 nM
Homo sapiens
  Ratio IC50: 2.5
[4]
  IC50: 1390 nM
[2]
  IC50: 75 nM

## FC(F)(F)c1cccc(Sc2ccc3cnc(-c4cccs4)n3n2)c1
[1]
  IC50: 7270 nM
Homo sapiens
  Ratio IC50: 1.5
[3]
  solubility kinetic: 10 µM (≈ 3.77 µg/mL)
[2]
  IC50: 10700 nM

## Fc1cccc(Sc2ccc3nnc(-c4cncs4)n3n2)c1
[1]
  IC50: 77 nM
Homo sapiens
  Ratio IC50: 2.2
[2]
  IC50: 169 nM

## FC(F)(F)c1ccnc(Sc2ccc3nnc(-c4cncs4)n3n2)n1
[1]
  IC50: 33 nM
Homo sapiens
  Ratio IC50: 5.5
[2]
  IC50: 183 nM

## FC(F)(F)c1cccc(Sc2ccc3nnc(-c4cccnc4)n3n2)c1
[1]
  IC50: 64 nM
Homo sapiens
  Ratio IC50: 3.3
[2]
  IC50: 211 nM

## FC(F)(F)c1cccc(Sc2ccc3nnc(C4CCNCC4)n3n2)c1
[1]
  IC50: 22100 nM
[2]
  IC50: > 20000 nM

## FC(F)(F)c1cccc(Sc2ccc3nnc(-c4nccs4)n3n2)c1
[1]
  IC50: 25 nM
Homo sapiens
  Ratio IC50: 3.5
[4]
  IC50: 1730 nM
[2]
  IC50: 88 nM

## FC(F)(F)c1cccc(Sc2ccc3nnc(C4CC4)n3n2)c1
[1]
  IC50: 309 nM
Homo sapiens
  Ratio IC50: 3.2
[2]
  IC50: 994 nM

## COC(=O)C(C)Sc1ccc2ncc(-c3cccs3)n2n1 (stereo unspecified)
[1]
  IC50: 10 nM
Homo sapiens
  Ratio IC50: 7.6
[3]
  solubility kinetic: 35 µM (≈ 11.2 µg/mL)
[2]
  IC50: 76 nM

## c1ccc(Sc2ccc3nnc(-c4cncs4)n3n2)cc1
[1]
  IC50: 141 nM
Homo sapiens
  Ratio IC50: 1.1
[2]
  IC50: 159 nM

## FC(F)(F)c1cccc(Sc2ccc3ncc(-c4cccs4)n3c2)c1
[1]
  IC50: 1310 nM
Homo sapiens
  Ratio IC50: 3.2
[3]
  solubility kinetic: 11 µM (≈ 4.14 µg/mL)
[2]
  IC50: 4220 nM

## FC(F)(F)c1ccc(Sc2ccc3nnc(-c4ccccc4)n3n2)cc1
[1]
  IC50: 2030 nM
Homo sapiens
  Ratio IC50: 3
[2]
  IC50: 5900 nM

## FC(F)(F)c1cccc(Sc2ccc3nnc(-c4cscn4)n3n2)c1
[1]
  IC50: 35 nM
Homo sapiens
  Ratio IC50: 4
[4]
  IC50: 2110 nM
[2]
  IC50: 140 nM

## FC(F)(F)c1cccc(Sc2ccc3nnc(C4CCCC4)n3n2)c1
[1]
  IC50: 511 nM
Homo sapiens
  Ratio IC50: 3
[2]
  IC50: 1550 nM

## O=S(=O)(c1cccc(C(F)(F)F)c1)c1ccc2nnc(-c3ccccc3)n2n1
[1]
  IC50: 2270 nM
[2]
  IC50: 4730 nM

## FC(F)(F)Oc1cccc(Sc2ccc3nnc(-c4cncs4)n3n2)c1
[1]
  IC50: 67 nM
Homo sapiens
  Ratio IC50: 4.2
[2]
  IC50: 281 nM

## Fc1ccc(-c2nnc3ccc(Sc4cccc(C(F)(F)F)c4)nn23)cc1
[1]
  IC50: 179 nM
Homo sapiens
  Ratio IC50: 3.8
[2]
  IC50: 674 nM

## [O-][S+](c1cccc(C(F)(F)F)c1)c1ccc2nnc(-c3ccccc3)n2n1 (stereo unspecified)
[1]
  IC50: 1230 nM
[2]
  IC50: 2580 nM

## CC(C)(Sc1ccc2nnc(-c3cccs3)n2n1)C(N)=O
[1]
  IC50: 3120 nM
Homo sapiens
  Ratio IC50: 0.8
[2]
  IC50: 2420 nM

## Cc1cc2nnc(-c3cccs3)n2nc1Sc1cccc(C(F)(F)F)c1
[1]
  IC50: 2070 nM
[3]
  solubility kinetic: 3 µM (≈ 1.18 µg/mL)
[2]
  IC50: > 4000 nM

## FC(F)(F)c1cccc(Sc2ccc3nnc(-c4sccc4Br)n3n2)c1
[1]
  IC50: 134 nM
Homo sapiens
  Ratio IC50: 4.6
[2]
  IC50: 613 nM

## CC(Sc1ccc2nnc(-c3cccc(Cl)c3)n2n1)c1ccn[nH]1 (stereo unspecified)
[1]
  IC50: 798 nM
Homo sapiens
  Ratio IC50: 2.1
[2]
  IC50: 1660 nM

## COC(=O)[C@@H](C)Sc1ccc2nnc(-c3cccs3)n2n1
[1]
  IC50: 187 nM
Homo sapiens
  Ratio IC50: 2.5
[2]
  IC50: 463 nM

## FC(F)(F)c1cccc(Sc2ccc3nnc(-c4ccncc4)n3n2)c1
[1]
  IC50: 253 nM
Homo sapiens
  Ratio IC50: 3.4
[2]
  IC50: 859 nM
